Screens as filed in PubChem.
RGS4 act: potentiators or activators of RGS4; HEK293 M3R/inducible RGS4, carbachol calcium flux Fluo4; stronger effect = lower value; AID 463111; B-score at 10 µM; 310,000 compounds, 0.92% hits;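 active = B-score of the integrated calcium signal more than 4 SD below the library mean, with starting fluorescence not abnormally high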;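 also: negative B-score means reduced calcium response which marks RGS4 activation or potentiation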
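Detection: kinetic calcium fluorescence imaging with Fluo4-AM dye, 2 µM / Material: HEK293 cells with stable M3R and inducible RGS4 / Schedule: recording 10 s baseline at 1 Hz, 100 s post-agonist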
MrgX1 PAM: human MrgX1 positive allosteric modulation, primary screen; Q96LB2; MrgX1-HEK293, Fluo-4 calcium flux, FDSS; stronger effect = higher value; B-score at 10 µM; 310,000 compounds, 0.63% hits; AID 588675;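 active = plate-corrected calcium response at least 3 library SD above typical, normal starting fluorescence, not activating the receptor alone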;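 also: compound read alongside a low EC10 to EC30 dose of BAM8-22 agonist; peak minus trough fluorescence over baseline measured at the second addition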
Target sequence (Q96LB2 whole entry, looked up): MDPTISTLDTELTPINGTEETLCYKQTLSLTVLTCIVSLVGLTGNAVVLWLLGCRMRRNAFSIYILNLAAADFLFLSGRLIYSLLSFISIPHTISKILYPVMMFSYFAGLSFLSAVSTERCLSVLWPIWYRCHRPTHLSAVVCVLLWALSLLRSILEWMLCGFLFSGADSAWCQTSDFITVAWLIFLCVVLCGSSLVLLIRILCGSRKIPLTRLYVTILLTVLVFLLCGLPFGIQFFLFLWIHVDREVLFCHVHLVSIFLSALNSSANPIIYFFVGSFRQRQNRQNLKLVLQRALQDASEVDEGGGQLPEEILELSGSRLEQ
MrgX1 antag: human MrgX1 receptor antagonism, primary screen. Q96LB2. 310,000 compounds, 1.3% hits. MRGX1-HEK293 calcium flux, Fluo-4, BAM8-22 antagonism; stronger effect = lower value. B-score at 10 µM. AID 588676;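 active = calcium-response B-score plate-corrected more than 3 library SD below zero, starting fluorescence within 5 deviations, no agonist response on first addition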;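 also: peak minus trough fluorescence over baseline after final BAM8-22 challenge near maximal dose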
MrgX1 agonist: activates human MrgX1 receptor signaling; Q96LB2; MrgX1-HEK293 cells, Fluo-4 calcium fluorescence, agonist mode; stronger effect = higher value; B-score at 10 µM; 310,000 compounds, 0.44% hits; AID 588627;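 active = calcium response B-score plate-corrected fluorescence ratio at least 3 library SD, with starting fluorescence B-score inside 5 SD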
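System: HEK293 cells stably expressing human MrgX1 receptor; Dosing: test compound in the initial addition of three; Schedule: overnight plating, then 30 min 37 °C plus 30 min room-temperature dye loading; Detection: kinetic calcium dye fluorescence, Fluo-4 NW; Controls: per-plate positive and negative controls for Z′ factor.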
RGS4 inh: inhibitors of human RGS4. P49798. HEK293 M3R/RGS4 inducible, Fluo-4 calcium flux; stronger effect = higher value; triggered by carbachol at its EC20. B-score at 10 µM. 310,000 compounds, 0.45% hits;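 active = B-score, a plate-corrected calcium signal, over three deviations above library mean, with baseline fluorescence within five deviations of library mean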;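 also: RGS4 expression induced by doxycycline in cells with stable M3 receptor; B-score is computed from the integrated fluorescence ratio over baseline after carbachol; higher B-score means a larger calcium signal and so more RGS4 inhibition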
Target sequence (P49798 whole entry, looked up): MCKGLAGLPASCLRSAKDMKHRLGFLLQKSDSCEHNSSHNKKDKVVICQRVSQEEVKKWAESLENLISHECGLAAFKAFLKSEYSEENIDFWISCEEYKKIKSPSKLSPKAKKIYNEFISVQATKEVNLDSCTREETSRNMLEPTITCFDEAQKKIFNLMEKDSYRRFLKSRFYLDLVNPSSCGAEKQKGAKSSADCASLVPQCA
RGS4 inh valid: RGS4 inhibitor validation; HEK293 M3R/RGS4, carbachol calcium Fluo-4 fluorescence; carbachol added at its EC20; 0 = buffer wells, 100 = carbachol control; calcium response, % at 10 µM; AID 492999; 1,700 compounds, 65% hits; shares compounds with RGS4 inh;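 active = duplicate-averaged calcium response above the buffer-only control mean plus 5 SD of those controls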;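 also: integrated fluorescence ratio F max minus min over baseline F0; higher response in RGS4-induced cells means RGS4 inhibition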
M3R Ca ctr: counter-screen for RGS4 inhibitors: effect in non-induced cells; shares compounds with RGS4 inh; HEK293 M3R non-induced, carbachol calcium Fluo-4; submaximal (EC20) carbachol stimulus; buffer wells 0%, carbachol control wells 100%; activity (percent), % at 10 µM; 1,900 compounds, 20% hits; AID 493000; call rule not given here;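 also: RGS4 induction absent so cells express M3R without RGS4; higher means more calcium signal and flags a non-specific hit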
RGS4 inh ctr2: signal in non-induced cells without carbachol, RGS4 inhibitor counter-screen. 1,900 compounds, 22% hits. shares compounds with RGS4 inh. calcium response (agonist-mode artifact), % at 10 µM. HEK293 M3R/RGS4 non-induced, Fluo-4 calcium, no carbachol; normalised: buffer wells 0%, carbachol wells 100%;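 active = duplicate-averaged calcium rise in uninduced cells above buffer wells' mean plus 5 SD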
Of the large screens only hits and unclear results are named; the others gave an inactive call (follow-up assays come after a bar, where shown). In the library only some 3.5% were active in any assay of this set; here they are far more common.

COc1ccccc1N1CCN(Cc2cn[nH]c2-c2ccc(F)cc2)CC1	none | RGS4 inh valid inactive | M3R Ca ctr 50% | RGS4 inh ctr2 inactive
Cc1ccc(N(CC(=O)NC2CCCCC2)C(=O)CNC(=O)c2ccco2)cc1F	none
CNC(=S)N1CCN(C(=O)C2CCCO2)CC1 (stereo not given)	RGS4 inh 4.7 | RGS4 inh valid inactive | M3R Ca ctr inactive | RGS4 inh ctr2 inactive
O=C(O)c1ccc(/C=C2\COc3ccccc3C2=O)cc1	RGS4 inh 31 | RGS4 inh valid 45% | M3R Ca ctr inactive | RGS4 inh ctr2 inactive
COc1ccc(-c2nsc3c(N4CCN(C(=O)c5ccco5)CC4)ncnc23)cc1	none | RGS4 inh valid inactive | M3R Ca ctr inactive | RGS4 inh ctr2 inactive
O=C(OCn1ncc(Cl)c(Cl)c1=O)c1ccccc1Cl	RGS4 inh 7.4 | RGS4 inh valid 15% | M3R Ca ctr 40% | RGS4 inh ctr2 inactive
Cc1cccc(N2CCN(Cc3cn(C)nc3-c3ccccc3F)CC2)n1	none
Cc1ccc(OCCCC(=O)NC(C)c2ccccc2)cc1 (stereo not given)	none
Cc1cc(=O)oc2c3c(cc(OCC(=O)N[C@@H](CC(C)C)C(=O)O)c12)OC(C)(C)CC3	none | RGS4 inh valid inactive | M3R Ca ctr inactive | RGS4 inh ctr2 inactive
CCC(C)(C)n1nnnc1C(c1ccc2ncccc2c1)N1CCN(Cc2ccc3c(c2)OCO3)CC1 (stereo not given)	none
O=C(CSCc1ccc(Br)cc1)NCCc1ccccc1	none
O=C(Nc1nc(-c2ccc(Oc3ccccc3)cc2)cs1)C1=COCCO1	RGS4 inh 21 | RGS4 inh valid 32% | M3R Ca ctr 42% | RGS4 inh ctr2 inactive
COc1ccc(N(C)C(=O)Cc2c(C(=O)O)n(C)c3ccccc23)c(OC)c1	none
O=C(O)C1=NOC(CNc2ncc(C(F)(F)F)cc2Cl)C1 (stereo not given)	RGS4 inh 5 | RGS4 inh valid 5.0% | M3R Ca ctr 48% | RGS4 inh ctr2 inactive
O=C(c1ccc(F)cc1)N1CCN(c2ccc([N+](=O)[O-])cc2-n2cccc2)CC1	none
CN(C)CC/C=C1/c2ccccc2CS(=O)(=O)c2ccccc21	none
COc1ccc(C=C(C(C)=O)C(C)=O)cc1OC	RGS4 inh 18 | RGS4 inh valid 28% | M3R Ca ctr 44% | RGS4 inh ctr2 inactive
O=C1Nc2ccccc2C1=Nc1cccc(Cl)c1	MrgX1 agonist 51, RGS4 inh 41 | RGS4 inh valid 28% | M3R Ca ctr 54% | RGS4 inh ctr2 16%
COc1ccc(OCC(=O)Nc2ccccc2N2CCN(C)CC2)cc1	none
Cc1ccccc1C(=O)Nn1cnc2ccccc2c1=O	none
COc1ccccc1CNC(=O)COC(=O)c1c(C)nn(-c2ccccc2)c1Cl	RGS4 inh 18 | RGS4 inh valid inactive | M3R Ca ctr inactive | RGS4 inh ctr2 inactive
C/C(CCc1oc2c(Br)cc(Br)cc2c1-c1ccc(C)o1)=N\O	RGS4 inh 11 | RGS4 inh valid inactive | M3R Ca ctr inactive | RGS4 inh ctr2 inactive
Cc1ccc(/C=c2/sc3n(c2=O)CCCN=3)o1	RGS4 inh 5.3 | RGS4 inh valid inactive | M3R Ca ctr inactive | RGS4 inh ctr2 12%
CCOC(=O)C1=C(C)NC(C)=C(C(=O)OC)C1c1cccc(Cl)c1Cl (stereo not given)	none
Cc1[nH]n(-c2ccccc2)c(=O)c1C(C[N+](=O)[O-])c1ccc(Br)cc1 (stereo not given)	MrgX1 PAM 6.8, RGS4 inh 8.4 | RGS4 inh valid 32% | M3R Ca ctr 51% | RGS4 inh ctr2 28%
COc1ccc(/C=C/C(=O)OCC(=O)c2ccc3c(c2)NC(=O)CO3)c(OC)c1	none
COc1ccc(NS(=O)(=O)c2ccc3nc(COc4cccc5ccccc45)[nH]c3c2)cc1	RGS4 inh 8.5 | RGS4 inh valid 7.0% | M3R Ca ctr inactive | RGS4 inh ctr2 inactive
COc1cc(C2(c3ccc(O)c(OC)c3)C(=O)Nc3c(Br)cc(Br)cc32)ccc1O	none | M3R Ca ctr inactive | RGS4 inh ctr2 34%
Cc1c(NC(=O)C(C)NCC2CCCO2)c(=O)n(-c2ccccc2)n1C (stereo not given)	none
Cc1nn(CC(=O)N2CCC(C(N)=O)CC2)c(=O)c2nn(-c3ccccc3)c(C)c12	none
CNC(=O)CSc1nc2cccnc2n1-c1ccc(F)cc1	none
COc1cccc(C(=O)O/N=C(\N)Cc2ccc(Cl)cc2)c1	RGS4 inh 8.8 | RGS4 inh valid 7.5% | M3R Ca ctr inactive | RGS4 inh ctr2 inactive
